# Activity calls are given as the source filed them. The rule behind the calls is not given here.
# Tests used:
# [1] = system: Radical scavenging activity; experiment: Antioxidant activity assessed as DPPH radical scavenging activity; type: functional
# Method in brief: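 DPPH-HPLC method. Fresh 500 μM DPPH in methanol was mixed 1:1 by volume with antioxidant solutions made at 600, 300, 100 and 50 μM in methanol (DPPH final 250 μM). Residual DPPH was separated by reversed-phase C18 HPLC using a pH 3.0 phosphate/octanesulfonate/EDTA mobile phase with 6% acetonitrile. Vitamin E, caffeic acid and L-DOPA were run as references.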
# [2] = Octanol-water partition coefficient, log P at pH 7.4 by HPLC; type: physicochemical
# Method in brief: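 Shake-flask method. About 5 mg of compound was shaken in 1 mL n-octanol and filtered, then an equal volume of phosphate buffer pH 7.4 was added. The mixture was inverted up to 200 times over 5 min and left 30 min for the phases to separate. Both phases were analysed by HPLC. Mean of three experiments, SEM reported.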
# [3] = Chemical stability assessed as half life in hydrochloric acid buffer at pH 1.3; type: physicochemical
# Method in brief: (§1)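 Prodrug hydrolysis was followed at 37 ± 0.5 °C. Line 3 used 0.02 M HCl buffer pH 1.3 (nonenzymatic simulated gastric fluid); line 4 used 0.02 M phosphate buffer pH 7.4. Each buffer contained 20% acetonitrile, and the reaction was started with 10^-4 M acetonitrile stock. Aliquots were analysed by HPLC. Kobs came from the slope of log(% residual prodrug) versus time; triplicate runs, mean ± SEM.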
# [4] = Aqueous solubility after 15 mins by shake flask method; type: physicochemical; conditions: water
# [5] = Metabolic stability in 80% rat plasma assessed as half life at pH 7.4; type: ADME, cell-free
# Method in brief: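 Plasma was prepared from citrated blood (0.3% citric acid) of rats or humans by centrifugation at 3000 g and diluted to 80% with 0.02 M phosphate buffer pH 7.4. Drug from a 1 mg/mL acetonitrile stock was incubated at 37 °C with shaking. Timed aliquots were deproteinized with 0.01 M HCl in methanol, centrifuged and analysed by HPLC. First-order plots gave t1/2; triplicate, mean ± SEM.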
# Homo sapiens = species: Homo sapiens; experiment: Metabolic stability in 80% human plasma assessed as half life at pH 7.4
# [6] = Chemical stability assessed as half life in phosphate buffer at pH 7.4; type: physicochemical; method in brief: as §1
Compound,Activity [1],logD [2],half-life [3] [h],solubility thermodynamic at 0.25 h [4] [µg/mL],half-life [5] [h],half-life (Homo sapiens) [h],half-life [6] [h],logP [2]
COC(=O)CN1C(=O)[C@H](Cc2ccc(O)c(O)c2)NC1(C)C,Active,0.101,189,3990,1.17,0.714,4.2,–
CCC1(CC)N[C@@H](Cc2ccc(O)c(O)c2)C(=O)N1CC(=O)OC,Active,0.94,64.3,260,1.89,0.793,4.75,–
N[C@@H](Cc1ccc(O)c(O)c1)C(=O)O [LEVODOPA],–,–,–,3600,–,–,–,-2.38
COC(=O)CN1C(=O)[C@H](Cc2ccc(OC(C)=O)c(OC(C)=O)c2)NC1(C)C,inactive,0.042,71.2,26000,0.065,0.392,11.6,–

# — ChEMBL document CHEMBL1157590, “Design, synthesis, and preliminary pharmacological evaluation of new imidazolinones as L-DOPA prodrugs” (Bioorg Med Chem, 2010)
